From ChEMBL document CHEMBL1208737, “Synthesis and in vitro evaluation of N-alkyl-3-hydroxy-3-(2-imino-3-methyl-5-oxoimidazolidin-4-yl)indolin-2-one analogs as potential anticancer agents” (2010)

Key:
Format in all cases: functional
[1] = Growth inhibition of human Hs 578T cells by sulforhodamine B assay
How it was run: (§1)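 Five-dose response testing across a 57-line human tumour panel (leukemia, non-small cell lung, colon, CNS, melanoma, ovarian, renal, prostate, breast), done after a single-dose primary screen run per the NCI method. Effect plotted against log10 molar drug concentration for each cell line. GI50 is the concentration giving a 50% reduction in net protein increase versus control cells.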

[2] = tested on: M14; assay: Growth inhibition of human M14 cells by sulforhodamine B assay; how it was run: as §1
[3] = tested on: IGROV-1; assay: Growth inhibition of human IGROV1 cells by sulforhodamine B assay; how it was run: as §1
[4] = tested on: OVCAR-5; assay: Growth inhibition of human OVCAR5 cells by sulforhodamine B assay; how it was run: as §1
[5] = tested on: HT-29; assay: Growth inhibition of human HT-29 cells by sulforhodamine B assay; how it was run: as §1
[6] = tested on: NCI-H23; assay: Growth inhibition of human NCI-H23 cells by sulforhodamine B assay; how it was run: as §1
[7] = tested on: NCI-H460; assay: Growth inhibition of human NCI-H460 cells by sulforhodamine B assay; how it was run: as §1
[8] = tested on: HCT-116; assay: Growth inhibition of human HCT116 cells by sulforhodamine B assay; how it was run: as §1
[9] = tested on: ACHN; assay: Growth inhibition of human ACHN cells by sulforhodamine B assay; how it was run: as §1
[10] = tested on: MDA-MB-468; assay: Growth inhibition of human MDA-MB-468 cells by sulforhodamine B assay; how it was run: as §1
[11] = tested on: A549; assay: Growth inhibition of human A549 cells by sulforhodamine B assay
How it was run: (§2)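 Five-dose response testing across the 57-line human tumour panel. Growth effect was plotted against log10 drug concentration for each cell line. GI50 is the molar concentration giving a 50% reduction in net protein increase relative to untreated control cells. TGI (total growth inhibition) and LC50 (concentration lethal to 50% of cells) were read from the same curves.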

[12] = tested on: HL-60(TB); assay: Growth inhibition of human HL-60(TB) cells by sulforhodamine B assay; how it was run: as §1
[13] = tested on: TK-10; assay: Growth inhibition of human TK10 cells by sulforhodamine B assay
How it was run: (§3)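 Part of a 57-line human tumour cell panel run at five doses. Growth effect was plotted against log10 molar drug concentration for each cell line. GI50 is the concentration giving a 50% reduction in net protein increase relative to untreated control cells, read from the dose-response curve.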

[14] = tested on: SNB-19; assay: Growth inhibition of human SNB19 cells by sulforhodamine B assay; how it was run: as §1
[15] = tested on: Malme-3M; assay: Growth inhibition of human MALME-3M cells by sulforhodamine B assay; how it was run: as §1
[16] = tested on: EKVX; assay: Growth inhibition of human EKVX cells by sulforhodamine B assay; how it was run: as §1
[17] = tested on: CCRF-CEM; assay: Growth inhibition of human CCRF-CEM cells by sulforhodamine B assay; how it was run: as §1
[18] = tested on: UO-31; assay: Growth inhibition of human UO31 cells by sulforhodamine B assay; how it was run: as §3
[19] = tested on: SW-620; assay: Growth inhibition of human SW620 cells by sulforhodamine B assay; how it was run: as §1
[20] = tested on: UACC-257; assay: Growth inhibition of human UACC257 cells by sulforhodamine B assay; how it was run: as §3
[21] = tested on: SK-MEL-5; assay: Growth inhibition of human SK-MEL-5 cells by sulforhodamine B assay; how it was run: as §1
[22] = tested on: HOP-62; assay: Growth inhibition of human HOP62 cells by sulforhodamine B assay; how it was run: as §1
[23] = tested on: KM12; assay: Growth inhibition of human KM12 cells by sulforhodamine B assay; how it was run: as §1
[24] = tested on: 786-0; assay: Growth inhibition of human 786-0 cells by sulforhodamine B assay; how it was run: as §1
[25] = tested on: MDA-MB-231; assay: Growth inhibition of human MDA-MB-231 cells by sulforhodamine B assay; how it was run: as §1
[26] = tested on: LOX IMVI; assay: Growth inhibition of human LOXIMVI cells by sulforhodamine B assay; how it was run: as §2
[27] = tested on: NCI/ADR-RES; assay: Growth inhibition of human NCI/ADR-RES cells by sulforhodamine B assay; how it was run: as §1
[28] = tested on: NCI-H322M; assay: Growth inhibition of human NCI-H322M cells by sulforhodamine B assay; how it was run: as §1
[29] = tested on: OVCAR-3; assay: Growth inhibition of human OVCAR-3 cells by sulforhodamine B assay; how it was run: as §1
[30] = tested on: NCI-H226; assay: Growth inhibition of human NCI-H226 cells by sulforhodamine B assay; how it was run: as §1
[31] = tested on: T47D; assay: Growth inhibition of human T47D cells by sulforhodamine B assay; how it was run: as §3
[32] = tested on: SNB-75; assay: Growth inhibition of human SNB75 cells by sulforhodamine B assay; how it was run: as §1
[33] = tested on: NCI-H522; assay: Growth inhibition of human NCI-H522 cells by sulforhodamine B assay; how it was run: as §1
[34] = tested on: A498; assay: Growth inhibition of human A498 cells by sulforhodamine B assay; how it was run: as §1
[35] = Growth inhibition of human […] cells by sulforhodamine B assay; how it was run: as §1
[36] = tested on: PC-3; assay: Growth inhibition of human PC3 cells by sulforhodamine B assay; how it was run: as §1
[37] = tested on: SK-OV-3; assay: Growth inhibition of human SKOV3 cells by sulforhodamine B assay; how it was run: as §1
[38] = tested on: MOLT-4; assay: Growth inhibition of human MOLT4 cells by sulforhodamine B assay; how it was run: as §1
[39] = tested on: SN12C; assay: Growth inhibition of human SN12C cells by sulforhodamine B assay; how it was run: as §1
[40] = tested on: RXF 393; assay: Growth inhibition of human RXF393 cells by sulforhodamine B assay; how it was run: as §1
[41] = tested on: HCC 2998; assay: Growth inhibition of human HCC2998 cells by sulforhodamine B assay; how it was run: as §1
[42] = tested on: COLO 205; assay: Growth inhibition of human COLO205 cells by sulforhodamine B assay; how it was run: as §1
[43] = tested on: MCF7; assay: Growth inhibition of human MCF7 cells by sulforhodamine B assay; how it was run: as §1
[44] = tested on: SF-295; assay: Growth inhibition of human SF295 cells by sulforhodamine B assay; how it was run: as §1
[45] = tested on: K562; assay: Growth inhibition of human K562 cells by sulforhodamine B assay; how it was run: as §1
[46] = tested on: OVCAR-4; assay: Growth inhibition of human OVCAR4 cells by sulforhodamine B assay; how it was run: as §1
[47] = tested on: SF-539; assay: Growth inhibition of human SF539 cells by sulforhodamine B assay; how it was run: as §1
[48] = tested on: HCT-15; assay: Growth inhibition of human HCT15 cells by sulforhodamine B assay; how it was run: as §1
[49] = tested on: SF-268; assay: Growth inhibition of human SF268 cells by sulforhodamine B assay; how it was run: as §1
[50] = tested on: SK-MEL-28; assay: Growth inhibition of human SK-MEL-28 cells by sulforhodamine B assay; how it was run: as §1
[51] = tested on: CAKI-1; assay: Growth inhibition of human Caki1 cells by sulforhodamine B assay; how it was run: as §1
[52] = tested on: MDA-MB-435; assay: Growth inhibition of human MDA-MB-435 cells by sulforhodamine B assay; how it was run: as §1
[53] = tested on: UACC-62; assay: Growth inhibition of human UACC62 cells by sulforhodamine B assay; how it was run: as §3
[54] = tested on: DU-145; assay: Growth inhibition of human DU145 cells by sulforhodamine B assay; how it was run: as §1
[55] = tested on: SK-MEL-2; assay: Growth inhibition of human SK-MEL-2 cells by sulforhodamine B assay; how it was run: as §1
[56] = tested on: OVCAR-8; assay: Growth inhibition of human OVCAR8 cells by sulforhodamine B assay; how it was run: as §1
[57] = tested on: BT-549; assay: Growth inhibition of human BT549 cells by sulforhodamine B assay; how it was run: as §1
[58] = read-out: LC50 (the source's name)

Structure (SMILES): COc1ccc(CN2C(=O)C(O)(C3C(=O)NC(=N)N3C)c3cc(Cl)ccc32)cc1 (stereo unspecified)
- GI50 [1]: 2.04 µM
- CC50 [1, 58]: > 100 µM
- GI50 [2]: 3.59 µM
- LC50 [2]: 61.4 µM
- GI50 [3]: 2.59 µM
- CC50 [3, 58]: > 100 µM
- GI50 [4]: 34.9 µM
- CC50 [4, 58]: > 100 µM
- GI50 [5]: 1.38 µM
- LC50 [5]: 44.1 µM
- GI50 [6]: 4.74 µM
- LC50 [6]: > 100 µM
- GI50 [7]: 26.8 µM
- LC50 [7]: > 100 µM
- GI50 [8]: 3 µM
- LC50 [8]: 34.5 µM
- GI50 [9]: 20.4 µM
- CC50 [9, 58]: > 100 µM
- GI50 [10]: 2.29 µM
- LC50 (concentration causing 50% net cell kill) [10]: > 100 µM
- GI50 [11]: 0.19 µM
- LC50 [11]: 10.9 µM
- TGI [11]: 1.96 µM
- GI50 [12]: 3.22 µM
- LC50 [12]: > 100 µM
- GI50 [13]: 4.11 µM
- CC50 [13, 58]: > 100 µM
- GI50 [14]: 17.2 µM
- CC50 [14, 58]: > 100 µM
- GI50 [15]: 29.6 µM
- CC50 [15, 58]: > 100 µM
- GI50 [16]: 28.5 µM
- LC50 [16]: > 100 µM
- GI50 [17]: 2.06 µM
- CC50 [17, 58]: > 100 µM
- GI50 [18]: 4.15 µM
- CC50 [18, 58]: > 100 µM
- GI50 [19]: 2.59 µM
- CC50 [19, 58]: 49.6 µM
- GI50 [20]: 1.43 µM
- LC50 [20]: 19.4 µM
- GI50 [21]: 22.6 µM
- CC50 [21, 58]: > 100 µM
- GI50 [22]: 5.12 µM
- CC50 [22, 58]: > 100 µM
- GI50 [23]: 2.05 µM
- CC50 [23, 58]: 30 µM
- GI50 [24]: 3.44 µM
- CC50 [24, 58]: 43 µM
- GI50 [25]: 8.55 µM
- CC50 [25, 58]: > 100 µM
- GI50 [26]: 0.75 µM
- TGI [26]: 11.8 µM
- CC50 [26, 58]: 60 µM
- GI50 [27]: 1.88 µM
- CC50 [27, 58]: 36.5 µM
- GI50 [28]: 14.3 µM
- CC50 [28, 58]: > 100 µM
- GI50 [29]: 2.08 µM
- CC50 [29, 58]: 11.5 µM
- GI50 [30]: 26.8 µM
- CC50 [30, 58]: > 100 µM
- GI50 [31]: 13.5 µM
- LC50 [31]: > 100 µM
- GI50 [32]: 3.39 µM
- CC50 [32, 58]: > 100 µM
- GI50 [33]: 1.86 µM
- LC50 (concentration killing 50% of cells) [33]: 20.5 µM
- GI50 [34]: 34.5 µM
- CC50 [34, 58]: > 100 µM
- GI50 [35]: 2.62 µM
- CC50 [35, 58]: > 100 µM
- GI50 [36]: 4.27 µM
- CC50 [36, 58]: > 100 µM
- GI50 [37]: 30.1 µM
- CC50 [37, 58]: > 100 µM
- GI50 [38]: 2.94 µM
- CC50 [38, 58]: > 100 µM
- GI50 [39]: 5.94 µM
- CC50 [39, 58]: > 100 µM
- GI50 [40]: 6.29 µM
- CC50 [40, 58]: > 100 µM
- GI50 [41]: 18.7 µM
- LC50 [41]: 73.9 µM
- GI50 [42]: 14.3 µM
- CC50 [42, 58]: > 100 µM
- GI50 [43]: 3.22 µM
- LC50 (concentration killing 50% of starting cells) [43]: > 100 µM
- GI50 [44]: 3.71 µM
- CC50 [44, 58]: > 100 µM
- GI50 [45]: 5.04 µM
- CC50 [45, 58]: > 100 µM
- GI50 [46]: 5.52 µM
- CC50 [46, 58]: > 100 µM
- GI50 [47]: 3.12 µM
- CC50 [47, 58]: 79.1 µM
- GI50 [48]: 12.6 µM
- LC50 (concentration killing 50% of starting cells) [48]: > 100 µM
- GI50 [49]: 3.31 µM
- CC50 [49, 58]: 64.9 µM
- GI50 [50]: 50.3 µM
- CC50 [50, 58]: > 100 µM
- GI50 [51]: 1.98 µM
- CC50 [51, 58]: > 100 µM
- GI50 [52]: 6.12 µM
- CC50 [52, 58]: 93.1 µM
- GI50 [53]: 23.4 µM
- CC50 [53, 58]: > 100 µM
- GI50 [54]: 3.76 µM
- CC50 [54, 58]: 74.6 µM
- GI50 [55]: 10.4 µM
- CC50 [55, 58]: 96 µM
- GI50 [56]: 1.35 µM
- CC50 [56, 58]: 17.2 µM
- GI50 [57]: 2.98 µM
- LC50 [57]: 54.9 µM
